One compound from ChEMBL document CHEMBL5653623 (J Pharmacol Exp Ther, 2015) can be followed below.

Active and inactive are the calls of the source. No cut-off for these calls is given here.

As a reminder, the IC50 is the concentration that inhibits the measured activity by half. Low values mean inhibition by little substance, high ones a need for much substance. The Cmax is the highest concentration seen after dosing. By fraction unbound is commonly meant the share of the substance not bound to proteins or other matrix. High values mean much free substance, low ones little free substance.

The target of data set [1] is Leucine-rich repeat serine/threonine-protein kinase 2 (Mus musculus) (UniProt Q5S006). The data set is described as follows: In vivo inhibition of LRRK2 in C57Bl/6 mouse kidney assessed as reduction in pSer935 LRRK2 administered for 11 days by Western blotting analysis. In kind it is functional, organism-based. The following applies: time 11.0 day. The procedure, abridged:
(§1)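 Same 11-day in-diet design in male C57Bl/6 mice: 3-120 mg/kg/day or untreated diet, killed 4, 8 or 24 h after dark-cycle onset, n = 5 per group. Kidneys dissected for Western blot of pSer935 and total LRRK2, with total LRRK2 detected by MJFF-2 antibody.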
(In general: A western blot detects proteins with antibodies after separation by electrophoresis.)

The target in data set [2] is Mitogen-activated protein kinase kinase kinase 14 (Homo sapiens, UniProt Q99558). The data set is described as follows: Inhibition of MAP3K14 (unknown origin).
Sequence of Mitogen-activated protein kinase kinase kinase 14 (Q99558 whole entry): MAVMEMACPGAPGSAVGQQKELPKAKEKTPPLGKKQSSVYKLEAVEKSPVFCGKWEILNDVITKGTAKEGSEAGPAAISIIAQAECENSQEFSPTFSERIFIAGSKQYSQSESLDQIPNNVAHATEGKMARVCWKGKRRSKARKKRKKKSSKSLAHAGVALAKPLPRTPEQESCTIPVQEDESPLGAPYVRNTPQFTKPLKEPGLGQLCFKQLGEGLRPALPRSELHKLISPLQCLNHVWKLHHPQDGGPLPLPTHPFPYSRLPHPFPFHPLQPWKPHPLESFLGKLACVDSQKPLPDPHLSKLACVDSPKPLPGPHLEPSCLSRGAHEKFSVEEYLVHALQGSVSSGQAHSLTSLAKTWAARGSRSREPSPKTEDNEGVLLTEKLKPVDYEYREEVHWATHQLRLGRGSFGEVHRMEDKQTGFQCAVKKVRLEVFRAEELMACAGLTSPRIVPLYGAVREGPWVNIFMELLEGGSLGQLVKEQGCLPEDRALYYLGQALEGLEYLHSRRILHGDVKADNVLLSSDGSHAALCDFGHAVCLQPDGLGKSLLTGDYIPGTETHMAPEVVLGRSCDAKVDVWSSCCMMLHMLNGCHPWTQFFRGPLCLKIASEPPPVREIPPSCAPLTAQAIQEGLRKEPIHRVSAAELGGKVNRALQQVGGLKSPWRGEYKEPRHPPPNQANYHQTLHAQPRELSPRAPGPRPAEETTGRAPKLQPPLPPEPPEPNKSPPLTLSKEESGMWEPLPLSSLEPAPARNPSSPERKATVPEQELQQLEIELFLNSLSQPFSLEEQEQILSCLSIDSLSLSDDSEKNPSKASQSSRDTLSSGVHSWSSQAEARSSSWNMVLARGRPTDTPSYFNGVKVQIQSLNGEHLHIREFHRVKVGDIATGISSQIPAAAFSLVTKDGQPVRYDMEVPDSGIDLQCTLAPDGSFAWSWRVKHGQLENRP
Data set [3] is described as follows: Unbound brain concentration in C57Bl/6 mouse at 10 mg/kg, po administered for 1 hr. Conditions: in vivo. Format: ADME, organism-based.
Data set [4] deals with Mus musculus. Nature of the data set: Effect on behavioral changes in 8 weeks old MitoPark mouse striatum assessed as DOPAC level at 30 mg/kg/day administered for 3 weeks by HPLC analysis. Format: functional. The procedure, abridged: (§2)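 Striatum from MitoPark mice on diet targeting 30 mg/kg/day or vehicle diet (wild-type littermate controls) was homogenized by sonication in 0.1 M acid at 0.1 g/mL. Samples were held 60 min at 4 °C and centrifuged. Dopamine, DOPAC and HVA were measured by HPLC with electrochemical detection against a 3,4-DHBA internal standard and standard curves. Mean ± SEM.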

Data set [5] can be described thus: Cmax in C57Bl/6 mouse at 10 mg/kg, po measured after 480 mins by LC-MS/MS analysis. The following applies: in vivo. In kind it is ADME, organism-based. The procedure, abridged:
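Male C57Bl/6 mice (20-25 g) given a single IV dose (2 mg/kg) or oral dose (10 mg/kg). Blood was sampled at 5, 15, 30, 60, 120, 240, 360 and 480 min and plasma prepared by centrifugation. Plasma drug levels were measured by LC/MS/MS. Values are mean (CV%), N=3.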

Data set [6] deals with Mus musculus. Nature of the data set: Effect on behavioral changes in 8 weeks old MitoPark mouse striatum assessed as TH level at 30 mg/kg/day administered for 3 weeks by […] relative to control. In kind it is functional.
The subject of data set [7] is Mus musculus. The data set is described as follows: Effect on histological changes in 20 weeks old MitoPark mouse kidney assessed as accumulation of pigment in renal cortical tubules at 30 mg/kg/day administered for 15 weeks by hematoxylin and eosin staining based microscopic analysis. In kind it is functional, organism-based. The procedure, abridged:
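MitoPark mice were fed diet targeting 30 mg/kg/day or vehicle for 15 weeks and euthanized at 20 weeks of age (n=5/group). Kidney and lung were fixed in 10% neutral buffered formalin, paraffin-embedded, sectioned at 5 µm, H&E-stained and examined microscopically.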

Data set [8] concerns the target Leucine-rich repeat serine/threonine-protein kinase 2 (Mus musculus) (UniProt Q5S006). The data set is described as follows: In vivo inhibition of LRRK2 in C57Bl/6 mouse brain assessed as reduction in pSer935 LRRK2 administered for 11 days and measured after 4 hrs by Western blotting analysis. Format: functional, organism-based. Conditions: dose 3-120 mg/kg, time 11.0 day. The procedure, abridged:
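Male C57Bl/6 mice, singly housed on a reversed light cycle. Fed drug diet targeted to 3, 10, 30, 60 or 120 mg/kg/day (assuming 3 g/day intake), or untreated diet, for 11 days. Killed 4, 8 or 24 h after dark-cycle onset, n = 5 per group. Cortex immunoblotted for pSer935/total LRRK2 and total LRRK2/GAPDH. Total LRRK2 detected with MJFF2 antibody.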

The target in data set [9] is T1, Mitogen-activated protein kinase kinase kinase 5 (Homo sapiens, UniProt Q99683).
T1 sequence (Q99683 whole entry): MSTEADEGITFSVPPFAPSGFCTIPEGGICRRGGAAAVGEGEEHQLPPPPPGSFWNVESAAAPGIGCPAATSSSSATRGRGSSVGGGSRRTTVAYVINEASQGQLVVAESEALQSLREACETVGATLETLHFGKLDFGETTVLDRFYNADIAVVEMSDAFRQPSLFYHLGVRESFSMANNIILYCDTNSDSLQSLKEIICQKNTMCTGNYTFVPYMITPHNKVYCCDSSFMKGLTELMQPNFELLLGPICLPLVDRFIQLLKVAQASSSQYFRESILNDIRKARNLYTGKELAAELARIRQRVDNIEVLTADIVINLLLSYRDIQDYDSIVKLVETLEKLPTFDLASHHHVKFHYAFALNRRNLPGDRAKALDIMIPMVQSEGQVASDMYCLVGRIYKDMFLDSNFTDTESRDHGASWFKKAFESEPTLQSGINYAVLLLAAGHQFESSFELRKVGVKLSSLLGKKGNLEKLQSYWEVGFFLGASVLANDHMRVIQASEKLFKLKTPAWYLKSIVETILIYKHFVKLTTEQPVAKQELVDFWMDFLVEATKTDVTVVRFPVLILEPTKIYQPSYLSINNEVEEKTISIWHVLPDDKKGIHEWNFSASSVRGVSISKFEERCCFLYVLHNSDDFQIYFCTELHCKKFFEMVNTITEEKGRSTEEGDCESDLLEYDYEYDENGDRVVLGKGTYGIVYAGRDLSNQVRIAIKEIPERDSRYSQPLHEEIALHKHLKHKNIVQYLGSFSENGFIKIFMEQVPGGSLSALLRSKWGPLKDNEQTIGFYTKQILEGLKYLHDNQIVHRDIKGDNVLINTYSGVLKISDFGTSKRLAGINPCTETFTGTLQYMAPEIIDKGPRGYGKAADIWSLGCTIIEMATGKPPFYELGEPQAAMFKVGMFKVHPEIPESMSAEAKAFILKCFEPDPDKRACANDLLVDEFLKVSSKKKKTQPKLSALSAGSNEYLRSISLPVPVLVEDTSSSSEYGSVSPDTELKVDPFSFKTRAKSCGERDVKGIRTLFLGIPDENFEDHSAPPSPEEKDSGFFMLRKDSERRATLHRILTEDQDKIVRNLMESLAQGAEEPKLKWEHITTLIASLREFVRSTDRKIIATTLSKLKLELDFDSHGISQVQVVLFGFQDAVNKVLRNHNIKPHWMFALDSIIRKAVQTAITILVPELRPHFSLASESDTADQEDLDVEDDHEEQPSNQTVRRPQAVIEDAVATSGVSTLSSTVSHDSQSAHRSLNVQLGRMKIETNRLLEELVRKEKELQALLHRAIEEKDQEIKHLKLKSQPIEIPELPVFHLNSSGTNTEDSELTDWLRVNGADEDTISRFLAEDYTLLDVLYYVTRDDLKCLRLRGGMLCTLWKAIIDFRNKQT
Nature of the data set: Inhibition of MAP3K5 (unknown origin).

Data set [10] can be described thus: Unbound fraction in C57Bl/6 mouse plasma. Format: ADME, cell-free. The procedure, abridged: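 Plasma and brain binding were determined by equilibrium dialysis at 1 μM.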
The subject of data set [11] is Mus musculus. Nature of the data set: Effect on behavioral changes in 14 weeks old MitoPark mouse striatum assessed as HVA level at 30 mg/kg/day by HPLC analysis. Format: functional. The procedure, abridged: as §2
In data set [12] the target is Leucine-rich repeat serine/threonine-protein kinase 2 (Mus musculus) (UniProt Q5S006). The data set is described as follows: In vivo inhibition of LRRK2 in C57Bl/6 mouse kidney assessed as total LRRK2 protein level at 30 to 120 mg/kg administered for 11 days and measured after 24 hrs by Western blotting analysis. In kind it is functional, organism-based. The following applies: dose 30-120 mg/kg, time 11.0 day. The procedure, abridged:
as §1

Sequence of Leucine-rich repeat serine/threonine-protein kinase 2 (Mus musculus) (Q5S006 whole entry): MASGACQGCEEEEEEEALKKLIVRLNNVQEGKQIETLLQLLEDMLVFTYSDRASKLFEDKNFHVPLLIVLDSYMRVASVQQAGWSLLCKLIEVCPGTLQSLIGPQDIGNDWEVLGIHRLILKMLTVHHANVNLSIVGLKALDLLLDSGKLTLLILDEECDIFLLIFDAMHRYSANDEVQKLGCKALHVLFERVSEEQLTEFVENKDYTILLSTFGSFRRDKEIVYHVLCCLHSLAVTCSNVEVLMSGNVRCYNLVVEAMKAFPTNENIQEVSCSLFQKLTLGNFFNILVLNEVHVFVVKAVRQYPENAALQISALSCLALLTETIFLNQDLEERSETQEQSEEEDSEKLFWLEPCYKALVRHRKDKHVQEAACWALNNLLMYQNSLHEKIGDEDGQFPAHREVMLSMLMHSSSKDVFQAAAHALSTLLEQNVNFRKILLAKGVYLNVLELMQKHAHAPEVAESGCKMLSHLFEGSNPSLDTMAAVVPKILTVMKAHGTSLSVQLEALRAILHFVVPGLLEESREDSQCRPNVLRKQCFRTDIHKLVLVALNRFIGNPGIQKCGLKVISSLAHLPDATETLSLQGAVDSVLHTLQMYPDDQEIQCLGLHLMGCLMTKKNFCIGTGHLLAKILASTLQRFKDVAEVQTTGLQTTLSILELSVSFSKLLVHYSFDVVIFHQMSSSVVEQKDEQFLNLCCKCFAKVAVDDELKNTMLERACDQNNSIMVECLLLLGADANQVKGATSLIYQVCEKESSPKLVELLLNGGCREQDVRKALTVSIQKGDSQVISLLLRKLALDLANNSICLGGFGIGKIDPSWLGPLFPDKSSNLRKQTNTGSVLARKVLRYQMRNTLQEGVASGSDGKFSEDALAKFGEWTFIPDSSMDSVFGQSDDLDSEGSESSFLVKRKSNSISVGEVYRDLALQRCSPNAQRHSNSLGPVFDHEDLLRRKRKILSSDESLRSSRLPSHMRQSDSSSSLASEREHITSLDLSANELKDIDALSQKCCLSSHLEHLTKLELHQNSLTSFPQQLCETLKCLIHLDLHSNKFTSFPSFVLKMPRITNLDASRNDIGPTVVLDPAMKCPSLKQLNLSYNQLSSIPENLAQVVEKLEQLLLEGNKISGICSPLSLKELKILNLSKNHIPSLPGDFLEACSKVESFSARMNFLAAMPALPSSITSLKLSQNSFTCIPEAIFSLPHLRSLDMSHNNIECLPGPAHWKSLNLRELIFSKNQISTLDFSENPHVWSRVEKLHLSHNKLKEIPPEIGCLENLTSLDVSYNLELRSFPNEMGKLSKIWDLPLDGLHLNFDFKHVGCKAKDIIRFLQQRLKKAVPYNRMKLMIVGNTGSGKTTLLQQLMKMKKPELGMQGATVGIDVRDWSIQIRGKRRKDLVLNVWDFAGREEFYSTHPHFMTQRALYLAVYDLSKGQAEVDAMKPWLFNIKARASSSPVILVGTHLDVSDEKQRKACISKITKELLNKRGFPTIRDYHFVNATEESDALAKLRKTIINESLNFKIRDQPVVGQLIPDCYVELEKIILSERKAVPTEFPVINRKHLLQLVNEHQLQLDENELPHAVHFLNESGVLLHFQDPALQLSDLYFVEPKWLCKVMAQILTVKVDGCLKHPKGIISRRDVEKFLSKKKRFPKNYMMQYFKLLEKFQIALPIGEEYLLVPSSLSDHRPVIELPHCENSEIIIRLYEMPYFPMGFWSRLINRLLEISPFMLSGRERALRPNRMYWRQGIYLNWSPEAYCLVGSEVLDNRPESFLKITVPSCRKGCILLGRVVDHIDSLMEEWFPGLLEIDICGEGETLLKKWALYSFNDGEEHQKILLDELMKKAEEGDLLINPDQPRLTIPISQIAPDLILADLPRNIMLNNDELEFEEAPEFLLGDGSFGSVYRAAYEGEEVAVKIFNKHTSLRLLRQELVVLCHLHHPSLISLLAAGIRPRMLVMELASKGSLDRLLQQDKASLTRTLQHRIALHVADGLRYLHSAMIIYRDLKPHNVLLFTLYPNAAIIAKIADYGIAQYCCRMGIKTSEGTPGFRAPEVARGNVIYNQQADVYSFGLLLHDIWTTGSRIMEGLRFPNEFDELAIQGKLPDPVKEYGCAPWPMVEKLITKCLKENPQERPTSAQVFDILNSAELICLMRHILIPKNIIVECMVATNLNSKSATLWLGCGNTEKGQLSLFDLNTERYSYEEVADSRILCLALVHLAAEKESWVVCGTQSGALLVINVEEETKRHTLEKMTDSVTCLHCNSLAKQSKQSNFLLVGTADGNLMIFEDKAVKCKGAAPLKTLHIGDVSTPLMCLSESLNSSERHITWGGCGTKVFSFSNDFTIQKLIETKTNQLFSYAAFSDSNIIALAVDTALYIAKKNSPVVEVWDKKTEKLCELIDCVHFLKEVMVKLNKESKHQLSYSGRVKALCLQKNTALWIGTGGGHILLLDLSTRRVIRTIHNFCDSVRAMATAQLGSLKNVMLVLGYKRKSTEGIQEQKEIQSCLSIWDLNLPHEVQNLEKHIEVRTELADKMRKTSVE

For the compound `C[C@@H]1CN(c2cc(-c3n[nH]c4ccc(OC5(C)CC5)cc34)ncn2)C[C@H](C)O1` [MLi-2], the inhibition result in data set [1] and in data set [12] was “Active” each time. Further, the IC50 in data set [2] came out at 244 nM; in [9] it was 428 nM. Moreover, the “Drug uptake(free)” value in [3] is recorded as 25.4 nM. For the same compound, the Activity in the data set on Mus musculus [4] was 8966 ng/g; in the data set on Mus musculus [6] it was 49.89%; in the data set with Mus musculus [11], 323.7 ng/g. Moreover, in [5], the Cmax stood at 298 nM. The outcome in the data set on Mus musculus [7] was inactive. In addition, in data set [8], the inhibition entry is “Dose-Dependent Effect”. Further, the unbound share (fraction unbound) in data set [10] came out at 0.008.
